# *1 amine or outer side, *2 acyl side, *3 side chain or, on linkers, in order; H or OH if unused. Where a SMILES comes first, the peptide text is derived from it. The star is where a group is joined. X4 = CC(ON(C(C)(C)C)C(C)(C)C)c1ccc(O*)cc1; Suc = O=C(CCC(=O)[*:2])[*:1]
# Tests used:
# [1] = tested on: U87 human glioblastoma cell line; assay: PrestoBlue viability test on U87 cells with or without HNE; assay type: cell-based; conditions: 48 h
# Summary of the method: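 U87 cells were seeded and cultured for 48 h, then switched to serum-free DMEM. Test compound (0–400 μM) and HNE 0.68 μM were added; where used, eglin C 10 μM was added before HNE. After 1 h, 10% serum was added and incubation continued for 24, 48 or 72 h. PrestoBlue reagent (1/10 volume) was added for 30 min at 37 °C, and fluorescence was read at ex 560/em 590 nm.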
# [2] = tested on: caspase 3/7 activation in U87 cells; assay: Caspase-Glo 3/7 assay in U87 cells; assay type: cell-based, human; conditions: doxorubicin 2 μM
# Summary of the method: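 U87 human glioblastoma cells were grown in DMEM with 10% FBS at 37 °C and 5% CO2, then seeded and cultured for 48 h before treatment. Doxorubicin 2 μM served as the apoptosis control, and signals were followed over time up to 48 h. For Caspase-Glo 3/7, plate and reagent were equilibrated to room temperature, then reagent was added to the wells. After 15 min at room temperature, luminescence was read.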
# [3] = tested on: U87 cells; assay: RealTime-Glo Annexin V Apoptosis and Necrosis Assay in U87 cells; assay type: cell-based, human; conditions: doxorubicin 2 μM
# Summary of the method: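 U87 cells were kept in DMEM with 10% FBS at 37 °C and 5% CO2, seeded for 48 h, then exposed to doxorubicin 2 μM as the apoptosis control and followed up to 48 h. RealTime-Glo detection reagent was added to the live-cell medium. Annexin V binding was read by luminescence. Necrosis was read as fluorescence of a cell-impermeant DNA dye (ex 485/em 530 nm) after 60 min at 37 °C.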
molecule,measurement,setting,value
COc1cccc2c1C(=O)c1c(O)c3c(c(O)c1C2=O)C[C@@](O)(C(=O)CO)C[C@@H]3O[C@H]1C[C@H](N)[C@H](O)[C@H](C)O1 [doxorubicin],U87 population still viable,[1]; doxorubicin 2 μM,50%
same,caspase activity (positive control),[2],increases between 24 and 48 h
same,DNA+ labeling (positive control),[3],increases regularly until 48 h
same,annexin V labeling (positive control),[3]; timing similar to caspase (24 to 48 h),highly AV+
"CC(NC(=O)CCC(=O)O)C(=O)NC(C)C(=O)N1CCCC1C(=O)NC(C(=O)Oc1ccc(C(C)ON(C(C)(C)C)C(C)(C)C)cc1)C(C)C (stereo not drawn) [suc-AAPV-phenol-DBNO, Acid 4-((1-((1-(2-((1-(4-(1-((di-tert-butylamino)oxy)ethyl)phenoxy)-3-methyl-1-oxobutan-2-yl)carbamoyl)pyrrolidin-1-yl)-1-oxopropan-2-yl)amino)-1-oxopropan-2-yl)amino)-4-oxobutanoic Acid] (Suc-AAPV-X4; configuration not given here)",effect on viability in the presence of HNE,"[1]; U87 cells, prodrug 0–400 μM, HNE 0.68 μM",does not have any measurable effect
"eglin C: a potent HNE inhibitor (CIBA-GEIGY) (protein, UniProt P01051 1-70, looked up) Eglin C: TEFGSELKSFPEVVGKTVDQAREYFTLHYPQYDVYFLPEGSPVTLDLRYNRVRVFYNPGTNVVNHVPHVG",rescue of U87 cells from prodrug + HNE cytotoxicity by elastase inhibitor,"[1]; eglin C 10 μM added just before HNE 0.68 μM, four prodrugs",rescues the cells
